Laboratory results taken from ChEMBL document CHEMBL2311435, “Development of 18F-labeled picolinamide probes for PET imaging of malignant melanoma” (J Med Chem, 2013).

Experiments:
Bone = experiment: Biodistribution in bone of C57BL/6 mouse xenografted with mouse B16F10 cells at 3.7 MBq, iv after 1 hr by gamma-scintillation counting analysis; type: ADME, organism-based, Bone element, B16-F10; details: in vivo
Procedure, shortened: (§1)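 1.0 × 10^6 B16F10 cells in PBS injected subcutaneously into the right shoulder of C57BL/6 mice, grown to 0.5 cm (~10 day). Tail-vein injection of about 3.7 MBq (100 μCi) 18F probe in PBS (0.1 M, pH 7.4). Killed at 1.0 or 2.0 h p.i. (n = 4 per group). Tissues excised, weighed and gamma-counted; uptake expressed as %ID/g, mean ± SD.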

Mus musculus [1] = experiment: Biodistribution in eye of C57BL/6 mouse xenografted with mouse B16F10 cells at 3.7 MBq, iv after 2 hrs by gamma-scintillation counting analysis; type: ADME, organism-based, B16-F10; details: in vivo; procedure, shortened: as §1
Nucleic Acid [2] = experiment: Ratio of drug uptake in tumor to lungs of C57BL/6 mouse xenografted with mouse B16F10 cells at 3.7 MBq, iv after 1 hr by gamma-scintillation counting analysis; type: ADME, organism-based, B16-F10; details: in vivo
Procedure, shortened: (§2)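 Same subcutaneous B16F10 model and tail-vein dose of about 3.7 MBq (100 μCi), n = 4 per group. Dissection at 1 or 2 h p.i. Gamma-counter %ID/g of tumor divided by that of blood, lung, liver or muscle, given as mean ± SD.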

Kidney [3] = experiment: Biodistribution in kidney of C57BL/6 mouse xenografted with mouse B16F10 cells at 3.7 MBq, iv after 1 hr by gamma-scintillation counting analysis; type: ADME, organism-based, B16-F10; details: in vivo; procedure, shortened: as §1
[4] = Drug uptake in tumor of C57BL/6 mouse xenografted with mouse B16F10 cells at 3.7 MBq, iv after 1 hr by PET imaging analysis; type: ADME, organism-based, Neoplasm, B16-F10; details: in vivo
Procedure, shortened: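 Static small-animal PET at 0.5, 1 and 2 h after tail-vein injection of ~3.7 MBq (100 μCi) into B16F10-bearing C57BL/6 mice (n = 4 per probe). Isoflurane anesthesia, 5% induction and 2% maintenance in O2. Decay-corrected images. ROI-derived %ID/g assumes 1 g/ml density, without attenuation correction. Mean ± SD.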

Nucleic Acid [5] = experiment: Ratio of drug uptake in tumor to blood of C57BL/6 mouse xenografted with mouse B16F10 cells at 3.7 MBq, iv after 1 hr by gamma-scintillation counting analysis; type: ADME, organism-based, B16-F10; details: tumour; procedure, shortened: as §2
Nucleic Acid [6] = experiment: Ratio of drug uptake in tumor to muscle of C57BL/6 mouse xenografted with mouse B16F10 cells at 3.7 MBq, iv after 2 hrs by gamma-scintillation counting analysis; type: ADME, organism-based, B16-F10; details: in vivo; procedure, shortened: as §2
Stomach = experiment: Biodistribution in stomach of C57BL/6 mouse xenografted with mouse B16F10 cells at 3.7 MBq, iv after 2 hrs by gamma-scintillation counting analysis; type: ADME, organism-based, B16-F10; details: in vivo; procedure, shortened: as §1
Brain = experiment: Biodistribution in brain of C57BL/6 mouse xenografted with mouse B16F10 cells at 3.7 MBq, iv after 1 hr by gamma-scintillation counting analysis; type: ADME, organism-based, B16-F10; details: in vivo; procedure, shortened: as §1
Kidney [7] = experiment: Drug uptake in kidney of C57BL/6 mouse xenografted with mouse B16F10 cells at 3.7 MBq, iv after 5 mins by PET imaging analysis; type: ADME, organism-based, B16-F10; details: in vivo
Procedure, shortened: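 Dynamic small-animal PET in B16F10 tumor-bearing mice (n = 4) after tail-vein injection of ~3.7 MBq (100 μCi). Scanning began ~2.0 min post-injection and ran 35 min (6×20 s, 8×60 s, 10×150 s; 24 frames). ROI counts converted to %ID/g assuming 1 g/ml tissue density. No attenuation correction.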

Pancreas = experiment: Biodistribution in pancreas of C57BL/6 mouse xenografted with mouse B16F10 cells at 3.7 MBq, iv after 2 hrs by gamma-scintillation counting analysis; type: ADME, organism-based, B16-F10; details: in vivo; procedure, shortened: as §1
Kidney [8] = experiment: Biodistribution in kidney of C57BL/6 mouse xenografted with mouse B16F10 cells at 3.7 MBq, iv after 2 hrs by gamma-scintillation counting analysis; type: ADME, organism-based, B16-F10; details: in vivo; procedure, shortened: as §1
Nucleic Acid [9] = experiment: Ratio of drug uptake in tumor to lungs of C57BL/6 mouse xenografted with mouse B16F10 cells at 3.7 MBq, iv after 2 hrs by gamma-scintillation counting analysis; type: ADME, organism-based, B16-F10; details: in vivo; procedure, shortened: as §2
Mus musculus [10] = experiment: Biodistribution in lungs of C57BL/6 mouse xenografted with mouse B16F10 cells at 3.7 MBq, iv after 2 hrs by gamma-scintillation counting analysis; type: ADME, organism-based, Lung, B16-F10; details: in vivo; procedure, shortened: as §1

Drug uptake (Bone): 2.4 % ID/g
Drug uptake (Mus musculus [1]): 32.83 % ID/g
Ratio (Nucleic Acid [2]): 9.94
Drug uptake (Kidney [3]): 3.32 % ID/g
Drug uptake [4]: 16.61 % ID/g
Ratio (Nucleic Acid [5]): 41.44
Ratio (Nucleic Acid [6]): 36.79
Drug uptake (Stomach): 1.47 % ID/g
Drug uptake (Brain): 1.28 % ID/g
Drug uptake (Kidney [7]): 24.91 % ID/g
Drug uptake (Pancreas): 0.61 % ID/g
Drug uptake (Kidney [8]): 1.03 % ID/g
Ratio (Nucleic Acid [9]): 24.92
Drug uptake (Mus musculus [10]): 0.69 % ID/g
SMILES: CCN(CC)CCNC(=O)c1ccc([18F])cn1
